Measurements published in publication PMC4959095 (The Journal of Pharmacology and Experimental Therapeutics, 2016).

Tests used:
[1] = subcutaneous depot pharmacokinetics in mice; format: in vivo, mouse
Summary of the method: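 Male C57BL/6J mice (n = 2) got a single s.c. injection (100 µl) in a lipid-based gel depot designed for sustained release over at least 48 hours. Retro-orbital blood was drawn at 0.5, 1, 2, 4, 6 and 24 hours. Plasma standard curves were 0.5–1000 ng/ml (analog) and 0.5–500 ng/ml (native peptide), 1/x2 regression. Free concentrations were derived with fu,p.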

[2] = subcutaneous nondepot pharmacokinetics in mice; format: in vivo, mouse
Summary of the method: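 Male C57BL/6J mice (n = 3 per dose) got a single nondepot s.c. injection.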

V1a receptor = V1a receptor (Homo sapiens, UniProt P37288); assay: V1a receptor functional agonist assay; format: cell-based
Sequence of V1a receptor (P37288 whole entry): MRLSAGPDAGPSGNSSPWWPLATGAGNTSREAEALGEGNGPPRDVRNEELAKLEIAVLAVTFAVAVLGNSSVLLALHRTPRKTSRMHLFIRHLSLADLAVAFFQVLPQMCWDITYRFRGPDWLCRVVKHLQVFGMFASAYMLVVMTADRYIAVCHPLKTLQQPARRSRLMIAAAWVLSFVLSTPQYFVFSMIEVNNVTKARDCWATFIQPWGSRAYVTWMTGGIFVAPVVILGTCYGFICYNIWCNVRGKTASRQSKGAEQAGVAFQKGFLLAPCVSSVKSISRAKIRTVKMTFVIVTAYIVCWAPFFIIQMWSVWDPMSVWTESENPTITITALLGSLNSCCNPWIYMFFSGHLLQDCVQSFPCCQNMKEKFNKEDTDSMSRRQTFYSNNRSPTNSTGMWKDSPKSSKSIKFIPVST

hOTR (oxytocin receptor) = target: T1, hOTR (oxytocin receptor) (Homo sapiens, UniProt P30559); format: cell-based; conditions: calcium flux, normalized to control responses
T1 sequence (P30559 1-389): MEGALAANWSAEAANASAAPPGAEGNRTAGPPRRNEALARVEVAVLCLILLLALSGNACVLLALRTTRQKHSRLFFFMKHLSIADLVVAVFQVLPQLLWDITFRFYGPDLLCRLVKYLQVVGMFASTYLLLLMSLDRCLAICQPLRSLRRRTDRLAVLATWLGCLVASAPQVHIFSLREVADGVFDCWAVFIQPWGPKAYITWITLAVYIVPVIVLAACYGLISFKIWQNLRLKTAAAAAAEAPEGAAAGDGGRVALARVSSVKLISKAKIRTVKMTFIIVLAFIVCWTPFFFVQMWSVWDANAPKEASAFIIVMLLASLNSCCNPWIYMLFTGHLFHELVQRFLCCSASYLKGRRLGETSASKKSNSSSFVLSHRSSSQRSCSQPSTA

[3] = intravenous pharmacokinetics in rats; format: in vivo; conditions: male, Wistar Hannover, rat, plasma, 0.1 mg/kg
Summary of the method: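 Jugular vein-cannulated male Wistar Hannover rats (250–300 g; n = 3) got a single i.v. bolus at 1 ml/kg. The native peptide was in 10% propylene glycol/90% 20 mM sodium phosphate, pH 7.4; the analog in 10% SEDDs/90% 20 mM phosphate, pH 5. Serial cannula blood was drawn predose and at 0.033–24 hours. Plasma standard curve ran 0.1–250 ng/ml with 1/x2 linear regression.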

[4] = male, C57BL/6J, mouse, plasma, sc, 20 mg/kg
[5] = mice, s.c. 1 mg/kg, nondepot formulation

Cmax [1, 4]: 65.4 nM | half-life [1, 4]: 7.3 h | free Cmax ([1]; mice, s.c. 20 mg/kg, depot formulation): 58.2 nM | Cmax ([2]; male, C57BL/6J, mouse, plasma, sc, 1 mg/kg): 216 nM | free Cmax [2, 5]: 191 nM | time of Cmax postdose [2, 5]: 0.25 h | V1a % agonist (V1a receptor): 94 (n = 70) % | OTR % agonist (hOTR (oxytocin receptor)): 100 (n = 70) % | clearance [3]: 17.1 mL/min/kg | half-life [3]: 7.2 min
Compound: CC[C@H](C)[C@@H]1NC(=O)[C@H](Cc2ccc(O)cc2)NC(=O)[C@@H](N)CSSC[C@@H](C(=O)N2CCC[C@H]2C(=O)N[C@@H](CC(C)C)C(=O)NCC(N)=O)NC(=O)[C@H](CC(N)=O)NC(=O)[C@H](CCC(N)=O)NC1=O [OT, Oxytocin]
